Data published in ChEMBL document CHEMBL1124128, “Angiotensin-converting enzyme inhibitors. Mercaptan, carboxyalkyl dipeptide, and phosphinic acid inhibitors incorporating 4-substituted prolines” (J Med Chem, 1988).
“And” between values parts separate entries of the source, which are not always exact repeats. Equal values may be shown once.

Experiments:
[1] = target: T1, Angiotensin-converting enzyme (Rattus norvegicus, UniProt P47820); test: In vitro inhibitory activity against angiotensin I converting enzyme of rats.; settings: read-out: I50
T1 sequence (P47820 whole entry): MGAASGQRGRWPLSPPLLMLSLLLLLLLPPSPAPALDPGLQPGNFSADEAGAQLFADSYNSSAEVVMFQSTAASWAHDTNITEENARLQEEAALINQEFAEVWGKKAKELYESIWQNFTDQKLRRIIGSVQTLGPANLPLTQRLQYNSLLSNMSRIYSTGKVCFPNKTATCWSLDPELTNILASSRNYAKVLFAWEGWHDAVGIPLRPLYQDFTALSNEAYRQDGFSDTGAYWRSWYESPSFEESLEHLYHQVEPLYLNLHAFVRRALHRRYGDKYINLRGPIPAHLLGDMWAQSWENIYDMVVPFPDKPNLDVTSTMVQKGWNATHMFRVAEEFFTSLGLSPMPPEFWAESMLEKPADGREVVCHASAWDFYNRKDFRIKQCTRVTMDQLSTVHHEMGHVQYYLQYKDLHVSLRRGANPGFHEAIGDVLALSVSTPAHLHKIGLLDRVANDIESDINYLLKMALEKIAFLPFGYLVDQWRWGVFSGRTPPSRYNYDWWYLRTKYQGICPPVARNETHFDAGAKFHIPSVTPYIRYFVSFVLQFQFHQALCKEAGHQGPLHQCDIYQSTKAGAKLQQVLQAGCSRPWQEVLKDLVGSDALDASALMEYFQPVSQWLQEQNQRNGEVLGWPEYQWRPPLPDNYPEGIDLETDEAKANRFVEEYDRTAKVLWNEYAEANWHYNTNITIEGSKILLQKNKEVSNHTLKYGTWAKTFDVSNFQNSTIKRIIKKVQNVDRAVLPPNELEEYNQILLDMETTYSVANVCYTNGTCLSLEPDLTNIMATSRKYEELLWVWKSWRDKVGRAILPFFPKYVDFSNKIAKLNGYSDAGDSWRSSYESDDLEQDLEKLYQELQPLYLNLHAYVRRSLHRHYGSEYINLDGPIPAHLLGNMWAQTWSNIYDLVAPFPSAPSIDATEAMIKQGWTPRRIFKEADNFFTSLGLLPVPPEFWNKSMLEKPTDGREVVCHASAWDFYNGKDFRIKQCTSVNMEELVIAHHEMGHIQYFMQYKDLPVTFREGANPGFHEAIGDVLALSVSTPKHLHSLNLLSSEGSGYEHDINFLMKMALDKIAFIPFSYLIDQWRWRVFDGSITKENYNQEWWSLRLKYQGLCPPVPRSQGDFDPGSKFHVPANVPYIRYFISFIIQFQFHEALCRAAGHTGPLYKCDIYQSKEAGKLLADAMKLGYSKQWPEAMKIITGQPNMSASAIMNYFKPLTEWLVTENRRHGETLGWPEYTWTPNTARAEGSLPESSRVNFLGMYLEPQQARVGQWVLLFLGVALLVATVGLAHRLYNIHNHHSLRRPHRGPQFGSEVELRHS

Rattus norvegicus [2] = test: % Inhibition of angiotensin-I induced pressor response in normotensive rats after intravenous dosing of 0.5 umol/kg; type: functional
How it was run: (§1)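 Conscious, unrestrained male Sprague–Dawley rats (225–275 g) with indwelling aortic and vena caval catheters, allowed at least 2 weeks of recovery. Aortic pressure recorded directly. Baseline pressor responses to AI (310 ng/kg iv) and AII (100 ng/kg iv) were taken first. Compound was given iv in 0.1 mL water or 5% NaHCO3, and responses were followed for up to 70 min. Maximum % inhibition is the mean of four animals per dose.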

Rattus norvegicus [3] = test: % Inhibition of angiotensin-I induced pressor response in normotensive rats after intravenous dosing of 0.15 umol/kg; type: functional; how it was run: as §1
Rattus norvegicus [4] = test: % Inhibition of angiotensin-I induced pressor response in normotensive rats after intravenous dosing of 0.05 umol/kg; type: functional
How it was run: (§2)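 Male Sprague–Dawley rats (225–275 g) fitted with indwelling abdominal aorta and vena cava catheters, recovered at least 2 weeks, then tested conscious and unrestrained. Aortic pressure was recorded directly. Pressor responses to AI (310 ng/kg iv) and AII (100 ng/kg iv) were taken before dosing. Compound was given iv in water or 5% NaHCO3, and responses were followed up to 70 min. Maximum % inhibition is the mean of four animals per dose.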

[5] = target: T2, Angiotensin-converting enzyme (Rattus norvegicus) (UniProt P47820); test: In vitro inhibition of rat Angiotensin I converting enzyme
T2 sequence (whole entry): T1 sequence (P47820 whole entry)

Rattus norvegicus [6] = test: % Inhibition of angiotensin-I induced pressor response in normotensive rats after intravenous dosing of 0.015 umol/kg; type: functional; how it was run: as §2
Rattus norvegicus [7] = test: % Inhibition of angiotensin-I induced pressor response in normotensive rats after peroral dosing of 15 umol/kg; type: functional; settings: po
How it was run: (§3)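 Conscious, unrestrained catheterized male Sprague–Dawley rats (225–275 g) had direct aortic pressure recording. Baseline pressor responses were taken to AI (310 ng/kg iv) and AII (100 ng/kg iv). Compound was given orally in water, 5% NaHCO3 or 1% agar suspension. AI and AII responses were then tracked up to 280 min. Maximum % inhibition is the mean response of four animals per dose.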

Rattus norvegicus [8] = test: % Inhibition of angiotensin-I induced pressor response in normotensive rats after peroral dosing of 5 umol/kg; type: functional; settings: po; how it was run: as §3
Rattus norvegicus [9] = test: % Inhibition of angiotensin-I induced pressor response in normotensive rats after peroral dosing of 50 umol/kg; type: functional; settings: po; how it was run: as §3
[10] = target: T2, Angiotensin-converting enzyme (Rattus norvegicus); test: Evaluated for inhibition of Angiotensin I converting enzyme in rat; type: functional; settings: concentration not given here
Rattus norvegicus [11] = test: % Inhibition of angiotensin-I induced pressor response in normotensive rats after peroral dosing of 0.5 umol/kg; type: functional; settings: po; how it was run: as §3
Rattus norvegicus [12] = test: % Inhibition of angiotensin-I induced pressor response in normotensive rats after peroral dosing of 1.5 umol/kg; type: functional; settings: po; how it was run: as §3
Rattus norvegicus [13] = test: % Inhibition of angiotensin-I induced pressor response in normotensive rats after intravenous dosing of 1.5 umol/kg; type: functional; how it was run: as §1
Rattus norvegicus [14] = test: % Inhibition of angiotensin-I induced pressor response in normotensive rats after intravenous dosing of 5 umol/kg; type: functional; how it was run: as §1

Compound | IC50 [1] [nM] | inhibition in vivo at 0.5 µmol/kg (Rattus norvegicus [2]) [%] | inhibition in vivo at 0.15 µmol/kg (Rattus norvegicus [3]) [%] | inhibition in vivo at 0.05 µmol/kg (Rattus norvegicus [4]) [%] | T50 [5] | other results
C[C@H](CS)C(=O)N1CC2(C[C@H]1C(=O)O)SCCS2 | 6.5 | – | – | – | – | –
CO[C@H]1C[C@@H](C(=O)O)N(C(=O)[C@H](C)CS)C1 | 2.8 | – | – | – | – | –
O=C(O)[C@@H]1C[C@H](c2ccccc2)CN1C(=O)CP(=O)(O)CCCCc1ccccc1 | – | 97 | 69 | 16 | 7 nM | –
COC1(OC)C[C@@H](C(=O)O)N(C(=O)[C@H](C)CS)C1 | 7.2 | – | – | – | – | –
CS[C@H]1C[C@@H](C(=O)O)N(C(=O)[C@H](C)CS)C1 | 3 | – | – | – | – | –
CS[C@@H]1C[C@@H](C(=O)O)N(C(=O)CP(=O)(O)CCCCc2ccccc2)C1 | – | 79 | 27 | 44 | 29 nM | inhibition in vivo at 0.015 µmol/kg (Rattus norvegicus [6]): 7%
O=C(O)[C@@H]1CC2(CN1C(=O)CP(=O)(O)CCCCc1ccccc1)SCCS2 | – | 90 | 80 | 47 | 4 nM and 2 nM | inhibition in vivo at 15 µmol/kg (Rattus norvegicus [7]): 74%; inhibition in vivo at 0.015 µmol/kg (Rattus norvegicus [6]): 20%; inhibition in vivo at 5 µmol/kg (Rattus norvegicus [8]): 28%; inhibition in vivo at 50 µmol/kg (Rattus norvegicus [9]): 94%
O=C(O)[C@@H]1C[C@H](Cc2ccccc2)CN1C(=O)CP(=O)(O)CCCCc1ccccc1 | – | – | – | – | 10 nM | –
C[C@H]1C[C@@H](C(=O)O)N(C(=O)[C@H](C)CS)C1 | 2 | – | – | – | – | –
CS[C@@H]1C[C@@H](C(=O)O)N(C(=O)[C@H](C)N[C@@H](CCc2ccccc2)C(=O)O)C1 | 5 | – | 77 | 69 | – | inhibition in vivo at 0.015 µmol/kg (Rattus norvegicus [6]): 29%
C[C@H](CS)C(=O)N1C[C@@H](Sc2ccc3ccccc3c2)C[C@H]1C(=O)O | 96 | – | – | – | – | –
C[C@H](N[C@@H](CCc1ccccc1)C(=O)O)C(=O)N1CCC[C@H]1C(=O)O [ENALAPRILAT ANHYDROUS] | – | – | 90 | 67 | – | inhibition in vivo at 15 µmol/kg (Rattus norvegicus [7]): 85%; inhibition in vivo at 0.015 µmol/kg (Rattus norvegicus [6]): 11%; inhibition in vivo at 5 µmol/kg (Rattus norvegicus [8]): 46%
O=C(O)[C@@H]1C[C@H](C2CCCCC2)CN1C(=O)CP(=O)(O)CCCCc1ccccc1 | – | 84 | 73 | 26 | 7 nM | inhibition [10]: 72%; inhibition in vivo at 5 µmol/kg (Rattus norvegicus [8]): 13%
CCOC(=O)[C@H](CCc1ccccc1)N[C@@H](C)C(=O)N1C[C@@H](Sc2ccccc2)C[C@H]1C(=O)O | – | – | – | – | – | inhibition in vivo at 0.5 µmol/kg (Rattus norvegicus [11]): 29%; inhibition in vivo at 1.5 µmol/kg (Rattus norvegicus [12]): 81%; inhibition in vivo at 5 µmol/kg (Rattus norvegicus [8]): 86%
CO[C@@H]1C[C@@H](C(=O)O)N(C(=O)[C@H](C)CS)C1 | 12 | – | – | – | – | –
O=C(O)[C@@H]1C[C@@H](c2ccccc2)CN1C(=O)CP(=O)(O)CCCCc1ccccc1 | – | 76 | 37 | 17 | 120 nM | –
CCOC(=O)[C@H](CCc1ccccc1)N[C@@H](C)C(=O)N1CCC[C@H]1C(=O)O | – | – | – | – | – | inhibition in vivo at 0.5 µmol/kg (Rattus norvegicus [11]): 50%; inhibition in vivo at 1.5 µmol/kg (Rattus norvegicus [12]): 84%; inhibition in vivo at 5 µmol/kg (Rattus norvegicus [8]): 83%
O=C(O)[C@@H]1C[C@@H](Sc2ccccc2)CN1C(=O)CP(=O)(O)CCCCc1ccccc1 | – | 48 | 19 | 20 | 17 nM | inhibition in vivo at 1.5 µmol/kg (Rattus norvegicus [13]): 69%; inhibition in vivo at 5 µmol/kg (Rattus norvegicus [14]): 78%
C[C@H](N[C@@H](CCc1ccccc1)C(=O)O)C(=O)N1C[C@@H](c2ccccc2)C[C@H]1C(=O)O | 5 | – | – | – | – | –
